Most compounds without a hit are left out; they make up all but 1.8% or so of the library.
DDE Tn6 FP inh – disrupts Tn6 cyclic peptide binding to fibrin D-Dimer-E complex; P02675; Fibrin DD(E) TRITC-Tn6 fluorescence polarization displacement; inhibition, % at 8.3 µM; 370,000 tested, 0.21% active; AID 720509;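 active = inhibition above a per-campaign cutoff: mean of compounds within control limits plus 3 SD, cut at about 15% in these data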
TCR-CD3 inh – human TCR-CD3 binding inhibition; TAMRA-labeled TCR probe fluorescence, biochemical; inhibition, % at 9.4 µM; 360,000 tested, 0.37% active; in the data active = inhibition above about 19%;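 note: recombinant mutant TCR 2C K166C tagged with TAMRA read by polarization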
DDE Tn7 FP inh – disrupts Tn7 cyclic peptide binding to fibrin D-Dimer-E complex | P02675 | FP displacement of FITC-Tn7 peptide from fibrin DD(E); 0% = median of compound wells per plate | inhibition, % at 8.3 µM | 370,000 tested, 0.13% active;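 active = inhibition above the mean of compounds falling within the control limits plus 3 SD of them, cut at about 14% in these data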
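Assay system: human fibrin DD(E). Input: DD(E) 2 µM final. Medium: Tris buffer with calcium and detergent, pH 7.8. Compound dosing: single point at 8.3 µM. Timing: 10 min plus 3 h, room temperature. Technique: fluorescence polarization of the labelled Tn7 tracer. Read-out: percent inhibition. Replicates: singlicate testing.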
HTRA1 inh – inhibitors of human serine peptidase HTRA1 | recombinant HTRA1, FP-rhodamine activity-based probe, fluorescence polarization | inhibition, % at 5.96 µM | AID 504803 | 340,000 tested, 0.5% active | Q92743; in the data active = inhibition above about 36%
mABHD4 FP – inhibitors of mouse ABHD4; Q8VD66; purified mABHD4, FP-Rh probe fluorescence polarization; inhibition, % at 8.92 µM; 370,000 tested, 0.54% active;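 active = inhibition exceeding the mean over every tested compound plus 3 SD, cut at about 30% in these data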
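Assay system: Wild-type mouse ABHD4 protein | Medium: HEPES pH 7.0 buffer, 150 mM NaCl, 0.01% Pluronic F-127 | Incubation: Enzyme–compound pre-incubation 45 min, then probe 60 min, both 25 °C | Technique: Fluorescence polarization with parallel and perpendicular emission, 525/598 nm | Evaluation: % inhibition of FP-Rh probe binding versus controls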
SIAE primary – inhibitors of human sialic acid acetylesterase SIAE; SIAE FP-Rh probe binding, fluorescence polarization; inhibition, % at 9.66 µM; 370,000 tested, 0.69% active;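 active = inhibition above a cutoff: mean of compounds within the control limits plus 3 SD of those, cut at about 17% in these data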
Target sequence (Q9HAT2 whole entry, looked up): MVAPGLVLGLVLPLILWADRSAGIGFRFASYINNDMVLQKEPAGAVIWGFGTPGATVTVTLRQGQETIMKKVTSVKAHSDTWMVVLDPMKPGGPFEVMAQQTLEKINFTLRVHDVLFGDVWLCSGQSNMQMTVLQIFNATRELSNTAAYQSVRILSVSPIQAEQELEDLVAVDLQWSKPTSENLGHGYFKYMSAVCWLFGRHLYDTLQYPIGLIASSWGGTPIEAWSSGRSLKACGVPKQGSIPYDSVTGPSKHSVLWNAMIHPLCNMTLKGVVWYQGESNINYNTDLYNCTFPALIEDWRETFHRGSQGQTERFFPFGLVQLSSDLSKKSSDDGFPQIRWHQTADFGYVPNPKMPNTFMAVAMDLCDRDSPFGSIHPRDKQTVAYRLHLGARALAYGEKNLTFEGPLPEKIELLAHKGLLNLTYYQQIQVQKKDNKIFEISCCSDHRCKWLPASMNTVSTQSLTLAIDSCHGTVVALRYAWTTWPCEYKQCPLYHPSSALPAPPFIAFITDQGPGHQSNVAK
Tn6 DDE ctr – counter-screen for inhibitors of Tn6 peptide binding to fibrin DD(E); 680 tested, 2% active; shares compounds with DDE Tn6 FP inh; inhibition, % at 8.3 µM; AID 720621; TRITC-Tn6 fluorescence polarization displacement; 0% = median of compound wells, not DMSO;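 active = inhibition above the mean of test compounds lying between the control limits plus 3 SD of those, cut at about 14% in these data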
Tn6 DDE conf – confirmation of inhibitors of Tn6 binding to human fibrin DD(E); 680 tested, 10% active; inhibition, % at 8.3 µM; AID 720631; FP displacement of TRITC-Tn6 peptide from DD(E); 0% = per-plate median of test wells; shares compounds with DDE Tn6 FP inh;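 active = inhibition above the mean of compounds lying within the control limits plus 3 SD, cut at about 16% in these data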
Large screens that a line does not name were inactive (follow-up assays come after a bar, where shown); ! = a repeat was not active.

C=C(C)C#CCNCc1ccccc1	none (no result: TCR-CD3 inh, HTRA1 inh)
Cc1ccc(Cn2nnc3c2-c2ccccc2S(=O)(=O)N(C)C3)cc1	none (no result: TCR-CD3 inh, HTRA1 inh)
Cc1cc2ccccc2cc1CN1CCCCC1	DDE Tn6 FP inh 16.3 | Tn6 DDE ctr inactive | Tn6 DDE conf inactive
O=C(NC(Cc1cccc(F)c1)C(=O)O)C1CCCCC1 (configuration not stated)	DDE Tn6 FP inh 15.9 | Tn6 DDE ctr inactive | Tn6 DDE conf inactive
CCCCN1C(=O)C(C(=O)OCc2ccccc2)CC2=C1CCCC2=O (configuration not stated)	DDE Tn6 FP inh 21 | Tn6 DDE ctr inactive | Tn6 DDE conf inactive
CC(C)N1CCCCC(NC(=O)c2cccc(F)c2)C1=O (configuration not stated)	none (no result: TCR-CD3 inh, HTRA1 inh)
O=S(=O)(c1ccccc1)c1cnn(-c2ccccc2)c1-c1ccc(Cl)cc1	DDE Tn6 FP inh 16.1 | Tn6 DDE ctr inactive | Tn6 DDE conf inactive
NS(=O)(=O)c1ccc(N2CCN(C(=O)C3COc4ccccc4O3)CC2)nc1 (configuration not stated)	DDE Tn6 FP inh 18 | Tn6 DDE ctr inactive | Tn6 DDE conf inactive
COc1ccc(C(C(=O)N(C)C2CCCC2)N(Cc2ccc(F)cc2)C(=O)c2cc(C)[nH]n2)cc1OC (configuration not stated)	none (no result: TCR-CD3 inh, HTRA1 inh)
CCCCc1cc(=O)oc2c(CN(C)C)c(O)ccc12	DDE Tn6 FP inh 16.3 | Tn6 DDE ctr inactive | Tn6 DDE conf inactive
CC(NC(=O)c1cc2ccc(C(F)(F)F)cc2nc1N)c1cccc2ccccc12 (configuration not stated)	none (no result: TCR-CD3 inh, HTRA1 inh)
COc1ccc(NC(=O)C(=O)N/N=C/c2cccnc2)c(OC)c1	DDE Tn6 FP inh 16 | Tn6 DDE ctr inactive | Tn6 DDE conf inactive
O=S1(=O)c2ccc(N3CCC[C@H]3CO)cc2OCCCN1C1CC1	none (no result: TCR-CD3 inh, HTRA1 inh)
CO/N=C(\CCC(=O)O)c1cccs1	DDE Tn6 FP inh 16.2 | Tn6 DDE ctr inactive | Tn6 DDE conf inactive
CCCCCOc1ccc(/C=N/NC(=O)CSc2nnc(-c3ccc(OC)cc3)n2-c2ccc(C)cc2)cc1	none (no result: TCR-CD3 inh, HTRA1 inh)
COCCN(CC1CCCN(C2Cc3ccccc3C2)C1)C(=O)c1ccc(C(C)=O)cc1 (configuration not stated)	DDE Tn6 FP inh 16 | Tn6 DDE ctr inactive | Tn6 DDE conf inactive
Cc1ccc(C=Nn2c(-c3n[nH]c4c3CCC4)n[nH]c2=S)s1	none (no result: TCR-CD3 inh, HTRA1 inh)
CCOc1cc(/C=C2\N=C(SC)SC2=O)cc([N+](=O)[O-])c1OC(C)=O	none (no result: DDE Tn6 FP inh, TCR-CD3 inh, DDE Tn7 FP inh, mABHD4 FP, SIAE primary)
CCCC1CCC2(CCCN2CCOC(=S)NCc2cccc(C)c2)CC1 (configuration not stated)	none (no result: TCR-CD3 inh, HTRA1 inh)
O=C(COC(=O)C1CC1)Nc1ccc(OC(F)F)cc1	DDE Tn6 FP inh 15 | Tn6 DDE ctr inactive | Tn6 DDE conf inactive
Cc1c(C(=O)N2CCCCC2)c(S(=O)(=O)N(C)Cc2ccco2)c(C)n1C	none
CC[C@H](C)/C=C(C)/C=C/c1cc2c(cn1)C(=O)[C@@](C)(OC(C)=O)C(O)=C2Cl	none (no result: HTRA1 inh)
CC(C)(C)c1ccc(-c2nnc(SCC(=O)c3ccc4ccccc4c3)n2-c2ccc(Cl)cc2)cc1	none (no result: TCR-CD3 inh, HTRA1 inh)
COc1cc(NS(=O)(=O)c2ccc(NC(=S)NC(=O)/C=C/c3ccc(F)cc3)cc2)ncn1	DDE Tn6 FP inh 19 | Tn6 DDE ctr inactive | Tn6 DDE conf inactive
O=C(CCNC(=O)c1ccco1)Nc1ccccc1OC(F)F	none
COc1ccc(S(=O)(=O)N(C)C[C@@H]2Oc3c(NC(=O)Nc4ccccc4)cccc3C(=O)N([C@@H](C)CO)C[C@H]2C)cc1	none (no result: TCR-CD3 inh, HTRA1 inh)
COC(=O)c1cccc(NC(=S)N2CCN(c3ccccc3F)CC2)c1	DDE Tn6 FP inh 18 | Tn6 DDE ctr inactive | Tn6 DDE conf inactive
CCOc1ccc2nc(NC(=O)Nc3ccccc3)sc2c1	none
COC(=O)[C@]1(CNC(=O)C(C)(C)C)CC(=O)N(Cc2ccc(Cl)cc2)[C@@H]1c1ccc(OC)cc1	none (no result: TCR-CD3 inh, HTRA1 inh)
COc1ccc(CCN2CC(C(=O)OCC(=O)c3c(N)n(CC(C)C)c(=O)n(C)c3=O)CC2=O)cc1OC (configuration not stated)	DDE Tn6 FP inh 44 | Tn6 DDE ctr inactive | Tn6 DDE conf inactive
COc1ccc(-n2c(COc3ccccc3)nnc2SCC(=O)Nc2ccc(OCc3ccccc3)cc2)cc1	none (no result: TCR-CD3 inh, HTRA1 inh)
Cc1ccc(-n2c(SCC(=O)NN=Cc3ccc(-c4ccccc4)cc3)nnc2-c2ccccc2)cc1	none (no result: TCR-CD3 inh, HTRA1 inh)
COCC(=O)N1CCC(C(=O)NCC2COc3ccccc3O2)CC1 (configuration not stated)	none (no result: TCR-CD3 inh, HTRA1 inh)
CCOC(=O)[C@]12CCCCC/C=C\1N(Cc1ccc(OC)cc1)C(=O)[C@H]2CC(=O)N1CCCC1	none (no result: TCR-CD3 inh, HTRA1 inh)
CC1CCN(C(=O)COC(=O)Cc2c[nH]c3ccccc23)CC1	DDE Tn6 FP inh 21.4 | Tn6 DDE ctr inactive | Tn6 DDE conf inactive
CCCS(=O)(=O)NC(=O)C1(C)CCN(C(=O)c2cccc(OC(F)(F)F)c2)C1 (configuration not stated)	DDE Tn6 FP inh 15 (no result: HTRA1 inh) | Tn6 DDE ctr inactive | Tn6 DDE conf inactive
CCOc1ccc(S(=O)(=O)N(CC(=O)NCc2cccnc2)c2ccc(F)cc2)cc1	DDE Tn6 FP inh 18.1 | Tn6 DDE ctr inactive | Tn6 DDE conf inactive
O=C(Nc1ccccc1F)Oc1cccc(OC(=O)Nc2ccccc2F)c1	DDE Tn6 FP inh 15.4 | Tn6 DDE ctr inactive | Tn6 DDE conf inactive
COCCN(CC1CCCN(C2Cc3ccccc3C2)C1)C(=O)c1cccc(C)c1 (configuration not stated)	none
O=C(COC(=O)Cc1ccc(Cl)cc1Cl)NCCC1=CCCCC1	none
CC(=O)N1CCN(C(=O)CCNS(=O)(=O)c2ccc(Br)cc2)CC1	DDE Tn6 FP inh 18 | Tn6 DDE ctr inactive | Tn6 DDE conf inactive
Cc1ccc(S(=O)(=O)c2ccc(C)cc2)cc1	none
O=C(NCCc1c[nH]c2ccccc12)OCc1cn(-c2cccc(C(F)(F)F)c2)nn1	none (no result: TCR-CD3 inh, HTRA1 inh)
COc1ccc(CN2CCN(Cc3ccc(C)cc3)CC2)c(OC)c1	none
CCOC(=O)c1sc(N(Cc2ccccc2)C(=O)COC(=O)c2ccc(O)cc2)nc1C	DDE Tn6 FP inh 26.9 | Tn6 DDE ctr inactive | Tn6 DDE conf inactive
Cc1c(Cc2ccccc2)c(=O)oc2cc(OCC(=O)N3CCC(C(N)=O)CC3)ccc12	DDE Tn6 FP inh 17.7 | Tn6 DDE ctr inactive | Tn6 DDE conf inactive

High-throughput results: PubChem, The Scripps Research Institute Molecular Screening Center
